For data set [1], the system named is HCV GT-1a H77 subgenomic replicon. As to the kind of experiment: Stable HCV GT-1a H77 subgenomic replicon assay. Type of data set: cell-based, Hepatitis C virus. The settings on record: for Plasma Shift fold: EC50 with 40% human serum vs without, GT-1a and GT-1b. In general terms: In antiviral work, replicon cells carry a viral genome segment that copies itself.

In data set [2] the test system is HCV GT-1b Con1 subgenomic replicon. As to the kind of experiment: Stable HCV GT-1b Con1 subgenomic replicon assay. It counts as cell-based, Hepatitis C virus.
Data set [3] shares this test system. The settings on record: genotype not given; cited from earlier work.
In data set [4] the test system is HCV genotype 1 (GT-1). The settings on record: triple combination with Peg-IFN/RBV, genotype-1 naive patients; cited from earlier work.
In data set [5] the test system is GT-1b Con1 transient replicon with NS5B clinical isolates. As to the kind of experiment: Transient HCV replicon assay, panel of GT-1b NS5B clinical isolates. It counts as cell-based. The settings on record: Hepatitis C virus, GT1B, read-out: mean EC50, GT 1b panel, geometric mean.
Data set [6] in a line: Pharmacokinetics in rat. The settings on record: male, Wistar/Han (CRL:WI), plasma, po. It counts as in vivo, Male Wistar/Han (CRL:WI) rats.
Data set [7] is described as follows: Pharmacokinetics in dog. The settings on record: male, beagle, plasma, po. It counts as in vivo, Male beagle dogs. In outline:
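Male beagle dogs with free access to food and water received a single oral dose of test compound by gavage in 2% Klucel LF in water. Blood was collected into EDTA tubes at typically 0.25, 0.5, 1, 2, 4, 6, 8 and 24 h post-dose. Plasma concentrations were measured by LC/MS/MS after protein precipitation with acetonitrile.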

As to `COc1c(C(C)(C)C)cc(-n2ccc(=O)[nH]c2=O)c2ccc(-c3ccc(NS(C)(=O)=O)cc3)cc12` [Compound 36, N-[4-[7-tert-Butyl-5-(2,4-dioxopyrimidin-1-yl)-8-methoxy-2-naphthyl]phenyl] methanesulfonamide], the “increase in potency against both genotypes with respect to quinoline 35” value in data set [1] (replicon GT-1a and GT-1b) is reported as 2- to 3 fold. The EC50 is the concentration giving half of the maximal effect. For the compound `COc1c(/C=C/c2ccc(NS(C)(=O)=O)cc2)cc(-c2cc(F)c[nH]c2=O)cc1C(C)(C)C` [Compound 7, reference compound], the EC50 in data set [1] (Hepatitis C virus, GT1A, read-out: GT-1a EC50) came out at 8 nM; in data set [2] (Hepatitis C virus, GT1B, read-out: GT-1b EC50) it was 3 nM. Moreover, the “activity in the HCV subgenomic replicon assay” value in data set [3] is given as “single digit nM”.

Take `COc1c(C(C)(C)C)cc(-n2ccc(=O)[nH]c2=O)c2ncc(-c3ccc(NS(C)(=O)=O)cc3)cc12` [Compound 35, N-[4-[6-tert-Butyl-8-(2,4-dioxopyrimidin-1-yl)-5-methoxy-3-quinolyl]phenyl] methanesulfonamide]: the “Plasma Shift fold” value in data set [1] was 1.7–2.2 fold.

As to `CCC[C@H](NC(=O)[C@@H]1[C@H]2CCC[C@H]2CN1C(=O)[C@@H](NC(=O)[C@@H](NC(=O)c1cnccn1)C1CCCCC1)C(C)(C)C)C(=O)C(=O)NC1CC1` [Telaprevir], in data set [4], the SVR rates result is “up to 75%”. On to `COc1c(C(C)(C)C)cc(N2CCCNC2=O)c2ncc(-c3ccc(NS(C)(=O)=O)cc3)cc12` [Compound 43], for which the “decrease in potency against GT-1a” value in data set [1] (vs dihydrouracil 42) turned out to be 14 fold. In addition, the “decrease in potency against GT-1b” value in data set [2] (vs dihydrouracil 42) was 6 fold.

Take `COc1ccc(-c2cc(C(C)(C)C)c(OC)c3cc(-c4ccc(NS(C)(=O)=O)cc4)cnc23)c(=O)[nH]1` [Compound 41, N-[4-[6-tert-Butyl-5-methoxy-8-(6-methoxy-2-oxo-1H-pyridin-3-yl)-3-quinolyl]phenyl] methanesulfonamide]: the “improvement in the 40% HS replicon assay” value in data set [1] (vs lead compound 7) stood at 6 fold. Further, the EC50 in data set [5] is 0.26 nM. Also, the concentration at 8 h in data set [6] was determined as 1220 nM; in data set [7], 1950 nM.

Regarding `CC(C)(C)c1cc(-c2cc(F)c[nH]c2=O)c2ncc(-c3ccc(NS(C)(=O)=O)cc3)cc2c1` [Compound 34], in data set [1] (desmethoxy analog vs 33, replicon GT-1a and GT-1b), the drop in activity is listed as 4-to 6 fold. In the case of `COc1ccc(-c2cc(C(C)(C)C)c(OC)c3cc(N4CC[C@H](CNS(C)(=O)=O)C4)cnc23)c(=O)[nH]1` [Compound 50, N-[[(3S)-1-[6-tert-butyl-5-methoxy-8-(6-methoxy-2-oxo-1H-pyridin-3-yl)-3-quinolyl]pyrrolidin-3-yl]methyl]methanesulfonamide], the concentration at 8 h in data set [6] stood at 3500 nM.

As to `COc1c(C(C)(C)C)cc(-c2ccc[nH]c2=O)c2ncc(-c3ccc(NS(C)(=O)=O)cc3)cc12` [Compound 39, N-[4-[6-tert-Butyl-5-methoxy-8-(2-oxo-1H-pyridin-3-yl)-3-quinolyl]phenyl] methanesulfonamide], the “Plasma Shift fold” value in data set [1] is 0.8–3.5 fold. In the case of `COc1c(C2(C(F)F)CC2)cc(-n2ccc(=O)[nH]c2=O)c2ncc(-c3ccc(NS(C)(=O)=O)cc3)cc12` [Compound 53, N-[4-[6-[1-(Difluoromethyl)cyclopropyl]-8-(2,4-dioxopyrimidin-1-yl)-5-methoxy-3-quinolyl]phenyl]methanesulfonamide], in data set [1] (replicon GT-1a and GT-1b), the “improvement in potency with respect to compounds 51 and 52” value is on record as 3- to 9 fold. As for `COc1c(C(C)(C)C)cc(-c2cn(C)c(=O)[nH]c2=O)c2ncc(-c3ccc(NS(C)(=O)=O)cc3)cc12` [Compound 44], the “increase in potency against both genotypes with respect to quinoline 35” value in data set [1] (replicon GT-1a and GT-1b) was ~ 2 fold. On to `CC(C)(C)NC(=O)N[C@H](C(=O)N1C[C@H]2[C@@H]([C@H]1C(=O)NC(CC1CCC1)C(=O)C(N)=O)C2(C)C)C(C)(C)C` (stereo partly drawn) [Boceprevir], for which the SVR rates in data set [4] is listed as at most 68%.

(Values after article PMC3954946 (Journal of medicinal chemistry, 2013).)
